From PubChem BioAssay
Hits are enriched below; roughly 4.1% of the tested compounds scored in any of these assays.
APP 5'UTR act: APP 5'UTR luciferase reporter activation | SH-SY5Y APP 5'UTR luciferase reporter, luminescence; zero percent = DMSO vehicle wells | activation, % at 2 µM | 1% of 190,000 active;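 active = activation above a set limit, based on mean plus 3 SD of controls, cut at about 140% in these data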
NF-kB neuron act: compounds increasing NF-kB expression in human neuronal cells. NF-kB reporter expression; hits give high values. fold change at 12.5 µM. 1.6% of 190,000 active; in the data active = fold change above about 3.3
STAT1 activator: increases IFN-gamma driven STAT1 reporter signal; NIH 3T3 STAT1-luciferase reporter, luminescence; 100% = IFN-gamma alone, no compound; activation (% of control), % at 5.5 µM; 2.6% of 200,000 active; AID 932;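 active = activation above the screen-wide mean activation plus 3 SD, cut at about 130% in these data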;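 note: raw ratio to IFN-gamma control signal so 100% means no change and 0% no light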
FLuc inhib CS: counter-screen for luciferase assay inhibitors: firefly luciferase inhibition | P08659 | ATPLite firefly luciferase biochemical luminescence, 10 min | inhibition, % at 10 µM | 1.5% of 200,000 active | AID 1006;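 active = inhibition above about 50% when tested at 10 µM, limit read from the data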
Target sequence (P08659 whole entry, looked up): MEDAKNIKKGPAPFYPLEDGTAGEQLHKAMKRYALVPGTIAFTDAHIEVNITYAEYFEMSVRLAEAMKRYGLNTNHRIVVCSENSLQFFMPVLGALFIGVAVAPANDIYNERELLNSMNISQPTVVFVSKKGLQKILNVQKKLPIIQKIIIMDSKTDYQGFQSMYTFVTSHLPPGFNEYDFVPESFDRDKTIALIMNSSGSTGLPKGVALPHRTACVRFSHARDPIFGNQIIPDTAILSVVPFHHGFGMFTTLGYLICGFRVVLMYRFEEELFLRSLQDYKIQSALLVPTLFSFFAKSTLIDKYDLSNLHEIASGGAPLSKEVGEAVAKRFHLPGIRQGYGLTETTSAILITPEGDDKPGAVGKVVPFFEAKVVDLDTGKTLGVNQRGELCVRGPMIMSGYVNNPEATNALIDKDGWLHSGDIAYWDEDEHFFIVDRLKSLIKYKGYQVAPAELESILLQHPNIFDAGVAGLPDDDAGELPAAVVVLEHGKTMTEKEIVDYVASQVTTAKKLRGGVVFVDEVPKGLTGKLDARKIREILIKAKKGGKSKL
FLuc act counter: affects firefly luciferase, flagging false hits in luciferase stimulation screens; ATPlite luciferase biochemical, luminescence, 10 min; 0 = ATP-free wells, 1 = DMSO control; 200,000 tested, under 10 active; P08659; activation factor at 10 µM;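 active = luciferase activation factor, scaled between plate controls, of at least 2 with compound at 10 µM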
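Assay system: Luciferase/luciferin detection reagent, cell-free biochemical luciferase assay / Read-out: luciferase activation / Benchmarks: No-ATP low control, compound-free enzyme-plus-ATP high control / Medium: PBS buffer for ATP / Detection: luminescence measurement of luciferase light output / Schedule: 10 min at ambient temperature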
An asterisk follows results filed as active; . = no result given.

SMILES	APP 5'UTR act	NF-kB neuron act	STAT1 activator	FLuc inhib CS	FLuc act counter
COc1ccccc1/C=C/C(=O)N1CCOCC1	-25.8	1.02	101.0	-5.2	1.1
O=C(Nc1ccc(N2CCCCC2)cc1)c1cncc(Br)c1	108.1	4.05*	133.7*	30.0	0.7
COc1ccc(-c2nnc(SCc3ccccc3F)o2)cc1OC	90.6	2.04	114.1	0.0	1
Cc1ccc(N(CC(=O)Nc2ccc(-c3nc4ccc(C)cc4s3)cc2)S(C)(=O)=O)cc1	121.1	1.85	139.7*	16.9	0.8
COc1cccc(-c2cc(C(=O)N3CCN(C(c4ccccc4)c4ccccc4)CC3)no2)c1	12.7	1.17	98.4	-6.3	1.1
Clc1ccc2c(c1)[C@H]1OCC[C@H]1[C@@H](c1ccco1)N2	16.8	1.84	104.1	58.9*	0.4
CC1(C)Cc2nc3sc4c(SCC(=O)NCc5ccccc5)ncnc4c3cc2CO1	-66.8	3.85*	128.7*	20.4	0.8
COC(=O)c1ccc(Nc2cc(C)nc(-c3ccccc3O)n2)cc1	-29.9	1.4	112.7	-8.9	1.1
CCOc1cc(C(=O)Nc2cc(C)ccn2)cc(OCC)c1OCC	3.0	1.09	107.7	-0.5	1
O=[N+]([O-])c1ccccc1-c1cc(-c2ccccc2O)n[nH]1	97.6	2.45	96.1	11.4	0.9
COc1cc(C(=O)N2CCC(N3CCCCCC3)CC2)cc(OC)c1OC	13.4	.	97.6	.	.
COCCNC(=O)NC(=O)CN1CCN(C(c2ccccc2)c2ccccc2)CC1	23.9	1.02	102.6	-6.1	1.1
CCN(CC)C(=O)CCS(=O)(=O)c1cccc2nonc12	10.9	1.34	99.7	0.2	1
C/C(=N\NC(=O)c1nn(C)c(C)c1Br)c1cccc(NC(=O)c2ccoc2C)c1	59.4	1.49	150.4*	20.2	0.8
CCOC(=O)Nc1ccc2c(c1)OCO2	27.1	1.45	114.9	4.0	1
CN1CCN(c2ccc(NC(=O)Cc3ccccc3)cc2)CC1	.	2.35	113.1	6.2	0.9
COc1ccc(NC(=O)CCc2nc3ccccc3[nH]2)cc1	12.7	1.74	105.8	-0.4	1
CC(C)(C)C(=O)NC(=S)Nc1ccccn1	0.2	1.11	102.6	-0.4	1
O=C(Nc1ccc(N2CCCC2=O)cc1)c1cccc(F)c1	57.2	5.37*	137.6*	43.5	0.6
COc1ccc(-c2cn3cc([N+](=O)[O-])ccc3n2)cc1OC	32.6	1.52	119.7	21.2	0.8
CC(C)CC(=O)NC1(C(F)(F)F)C(=O)Nc2c1c(=O)n(C)c(=O)n2C (stereo unspecified)	1.1	1.02	100.1	-2.6	1
Cc1cc(NC(=O)CS(=O)(=O)c2cn(Cc3cccc(F)c3)c3ccccc23)no1	5.1	0.87	99.4	-3.4	1
COc1ccc(Nc2cnn(-c3nc4ccccc4s3)c(=O)c2Cl)cc1	-18.7	1.88	95.8	29.1	0.7
COc1ccccc1C(=O)Nc1ccc2c(c1)OCCO2	136.7*	3.46*	139.7*	49.5	0.5
CCOC(=O)N1CCN(C(=O)CSc2nnc(-c3ccc(C(C)(C)C)cc3)o2)CC1	6.9	1.21	87.1	53.1*	0.5
SMILES	APP 5'UTR act	NF-kB neuron act	STAT1 activator	FLuc inhib CS	FLuc act counter
COc1ccccc1/C=N\Nc1cn[nH]c(=O)c1Cl	10.8	9.09*	88.6	-1.6	1
COc1ccc(C(=O)/C=C/Nc2cc(C)on2)cc1	-36.6	4.27*	138.9*	24.8	0.8
Cc1cccc(OCCOCCSc2ncccn2)c1	22.4	1.33	110.4	-8.5	1.1
Cc1[nH]c2ccccc2c1/C=N\NC(=O)CNc1ccc2c(c1)OCO2	3.2	1.08	91.3	6.0	0.9
O=C(CC(=O)NCc1cccnc1)NCc1cccnc1	-0.5	0.98	105.0	-3.3	1
Cc1ccc2nc(SCc3ccc([N+](=O)[O-])cc3)[nH]c2c1	7.1	1.22	104.8	1.1	1
Cc1cccc(NC(=O)Cc2cccs2)n1	16.7	1.45	104.6	5.4	0.9
CC(C)n1cc(NC(=O)c2cc(-c3ccccc3)on2)cn1	-76.8	2.85	131.3*	-0.4	1
N/C(=N\OC(=O)c1ccc(Cl)cc1)c1ccccn1	185.4*	3.55*	96.7	97.0*	0
Cc1cc(N/N=C/c2ccc(O)cc2O)nc(-c2ccccc2O)n1	-56.2	0.69	121.0	64.5*	0.4
O=C1CCCCC1Sc1nnc(-c2ccc3c(c2)OCO3)o1 (stereo unspecified)	177.6*	1.13	18.3	88.9*	0.1
COc1ccc2oc(=O)c(C(C)=O)cc2c1	6.9	1.16	102.2	-2.0	1
Cc1ccc(-c2cn(-c3ccccc3)c(SCC(=O)NC3CCS(=O)(=O)C3)n2)cc1C (stereo unspecified)	126.8	0.58	136.1*	26.6	0.7
COc1cccc(NC(=S)N(CCN(C)C)Cc2cccs2)c1	5.4	5.78*	105.4	-8.0	1.1
Cc1ccc(-c2cc(-c3cccc(F)c3)n[nH]2)c(O)c1	215.4*	9.62*	104.2	10.3	0.9
CC(C)(C)c1ccc(C(=O)Nc2ccccc2Cl)cc1	201.4*	4.83*	115.1	58.8*	0.4
CCOC(=O)c1c(N)sc(C(=O)Nc2ccccc2F)c1C	237.9*	7.44*	101.1	75.3*	0.2
COc1ccccc1CNc1ccc(CNc2ncn[nH]2)cc1	-5.7	5.35*	101.6	-3.3	1
O=C(Cc1cccs1)Nn1c(Cc2cccs2)nc2ccccc2c1=O	5.7	0.93	90.1	-6.9	1.1
CCOC(=O)c1c(-c2ccccc2)nc2cc(C)ccn12	57.1	1.96	133.3*	9.4	0.9
COc1ccc(OCc2nnc(SCC(=O)N3CCOCC3)o2)cc1	-13.8	1.19	102.2	3.2	1
COc1ccc(CN=C2Nc3ccccc3CS2)cc1	200.0*	6.74*	125.9	53.1*	0.5
Cc1cc2ncc(-c3ccc(Cl)cc3)cn2n1	188.0*	4.89*	135.6*	55.8*	0.4
COc1ccc(C=Nc2cccc3c(=O)[nH][nH]c(=O)c23)c2ccccc12	14.0	1.12	101.9	-8.9	1.1
Cc1cccc(NC(=O)C(=O)NCc2ccccn2)c1	3.4	1.89	117.4	0.7	1
SMILES	APP 5'UTR act	NF-kB neuron act	STAT1 activator	FLuc inhib CS	FLuc act counter
Cc1cc(C2=NNC(=NC3CC3)SC2)c(C)n1-c1ccccc1	-75.9	0.13	16.9	96.8*	0
COC(=O)c1c(-c2ccccc2)csc1NC1=NS(=O)(=O)c2ccccc21	134.7	1.17	135.5*	65.4*	0.3
O=C(/C=C/c1cccs1)Nc1scc(-c2ccccc2)c1C(=O)O	120.1	2.26	98.6	80.7*	0.2
COc1cccc(C(=O)Nc2cnn(C(C)C)c2)c1	57.0	2.1	125.3	23.3	0.8
Cc1ccc(C2=NC(=O)/C(=C/c3cc(O)c(O)c(Br)c3)S2)cc1	11.4	1.19	99.5	50.4*	0.5
COc1ccc(C(=O)/C=C/c2cccs2)c(OC(=O)c2cccc([N+](=O)[O-])c2)c1	21.4	6.01*	112.5	1.4	1
